Measured values published in ChEMBL document CHEMBL1140683, “N-4-Pyrimidinyl-1H-indazol-4-amine inhibitors of Lck: indazoles as phenol isosteres with improved pharmacokinetics” (Bioorg Med Chem Lett, 2007).

Key:
[1] = target: Proto-oncogene tyrosine-protein kinase LCK (Mus musculus, UniProt P06240); assay: Inhibition of murine Lck by TR-FRET assay
[2] = target: T1, Tyrosine-protein kinase TXK (Homo sapiens, UniProt P42681); assay: Inhibition of Txk
T1 sequence (P42681 whole entry): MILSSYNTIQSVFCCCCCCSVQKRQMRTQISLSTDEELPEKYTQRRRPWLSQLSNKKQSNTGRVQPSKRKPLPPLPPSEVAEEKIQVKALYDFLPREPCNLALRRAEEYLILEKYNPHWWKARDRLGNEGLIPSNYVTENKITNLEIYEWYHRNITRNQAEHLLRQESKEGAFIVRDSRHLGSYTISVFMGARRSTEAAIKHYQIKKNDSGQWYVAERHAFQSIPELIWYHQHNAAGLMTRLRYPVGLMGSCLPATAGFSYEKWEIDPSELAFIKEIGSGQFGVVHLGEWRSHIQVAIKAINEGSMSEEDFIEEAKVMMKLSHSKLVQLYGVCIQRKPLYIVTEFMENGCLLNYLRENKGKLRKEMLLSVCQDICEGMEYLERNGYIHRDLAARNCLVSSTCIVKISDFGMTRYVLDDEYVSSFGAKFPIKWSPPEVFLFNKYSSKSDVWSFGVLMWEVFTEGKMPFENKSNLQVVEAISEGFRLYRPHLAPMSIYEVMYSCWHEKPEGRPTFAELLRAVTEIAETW

[3] = target: Tyrosine-protein kinase Lck (Homo sapiens, UniProt P06239); assay: Inhibition of human Lck by TR-FRET assay
[4] = target: Tyrosine-protein kinase Lyn (Homo sapiens, UniProt P07948); assay: Inhibition of Lyn
[5] = target: Tyrosine-protein kinase BTK (Homo sapiens, UniProt Q06187); assay: Inhibition of Btk
[6] = Volume of distribution at steady state in BALB/c mouse at 2.5 mg/kg, iv; format: ADME, organism-based; set-up: dose 2.5 mg/kg, route intravenous; settings: in vivo, read-out: Vdss
Procedure, shortened: (§1)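 Blood sampled over 8 h. Plasma protein-precipitated with acetonitrile, dried under nitrogen, reconstituted in 10:90 acetonitrile:water. Quantified by LC-MS/MS on an ODS3 column with a 0.1% formic acid water/acetonitrile gradient.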

[7] = Half life in BALB/c mouse at 2.5 mg/kg, iv; format: ADME, organism-based; set-up: dose 2.5 mg/kg, route intravenous; settings: in vivo; procedure, shortened: as §1
[8] = AUC (0 to t) in BALB/c mouse at 2.5 mg/kg, iv; format: ADME, organism-based; set-up: dose 2.5 mg/kg, route intravenous; settings: plasma; procedure, shortened: as §1
[9] = target: Tyrosine-protein kinase SYK (Homo sapiens, UniProt P43405)
[10] = Plasma clearance in BALB/c mouse at 2.5 mg/kg, iv; format: ADME, organism-based; set-up: dose 2.5 mg/kg, route intravenous; procedure, shortened: as §1
[11] = Oral bioavailability in BALB/c mouse at 10 mg/kg, po; format: ADME, organism-based; settings: in vivo; procedure, shortened: as §1
[12] = AUC (0 to t) in BALB/c mouse at 10 mg/kg, po; format: ADME, organism-based; set-up: dose 10 mg/kg, route oral; settings: plasma; procedure, shortened: as §1
[13] = AUC (0 to t) in BALB/c mouse at 1 mg/kg, po; format: ADME, organism-based; set-up: dose 1 mg/kg, route oral; settings: plasma; procedure, shortened: as §1
[14] = Plasma clearance in BALB/c mouse at 1 mg/kg, iv; format: ADME, organism-based; set-up: dose 1 mg/kg, route intravenous; procedure, shortened: as §1
[15] = Volume of distribution at steady state in BALB/c mouse at 1 mg/kg, iv; format: ADME, organism-based; set-up: dose 1 mg/kg, route intravenous; settings: in vivo, read-out: Vdss; procedure, shortened: as §1
[16] = Half life in BALB/c mouse at 1 mg/kg, iv; format: ADME, organism-based; set-up: dose 1 mg/kg, route intravenous; settings: in vivo; procedure, shortened: as §1
[17] = AUC (0 to t) in BALB/c mouse at 1 mg/kg, iv; format: ADME, organism-based; set-up: dose 1 mg/kg, route intravenous; settings: plasma; procedure, shortened: as §1
[18] = Oral bioavailability in BALB/c mouse at 1 mg/kg, po; format: ADME, organism-based; settings: in vivo; procedure, shortened: as §1

Sequence of Tyrosine-protein kinase Lyn (P07948 whole entry): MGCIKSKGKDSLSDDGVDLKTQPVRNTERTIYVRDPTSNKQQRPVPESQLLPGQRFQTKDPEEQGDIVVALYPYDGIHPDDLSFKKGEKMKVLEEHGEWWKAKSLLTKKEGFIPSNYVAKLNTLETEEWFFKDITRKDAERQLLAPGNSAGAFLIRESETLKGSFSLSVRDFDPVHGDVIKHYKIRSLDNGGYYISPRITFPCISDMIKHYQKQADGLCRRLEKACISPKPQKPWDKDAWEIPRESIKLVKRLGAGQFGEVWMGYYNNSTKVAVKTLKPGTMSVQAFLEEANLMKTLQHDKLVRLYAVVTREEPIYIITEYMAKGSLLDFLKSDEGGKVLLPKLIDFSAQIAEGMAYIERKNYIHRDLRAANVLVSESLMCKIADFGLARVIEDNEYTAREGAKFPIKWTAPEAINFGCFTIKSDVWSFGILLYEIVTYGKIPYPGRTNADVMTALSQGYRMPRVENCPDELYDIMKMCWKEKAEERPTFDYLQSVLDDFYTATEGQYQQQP
Sequence of Proto-oncogene tyrosine-protein kinase LCK (P06240 whole entry): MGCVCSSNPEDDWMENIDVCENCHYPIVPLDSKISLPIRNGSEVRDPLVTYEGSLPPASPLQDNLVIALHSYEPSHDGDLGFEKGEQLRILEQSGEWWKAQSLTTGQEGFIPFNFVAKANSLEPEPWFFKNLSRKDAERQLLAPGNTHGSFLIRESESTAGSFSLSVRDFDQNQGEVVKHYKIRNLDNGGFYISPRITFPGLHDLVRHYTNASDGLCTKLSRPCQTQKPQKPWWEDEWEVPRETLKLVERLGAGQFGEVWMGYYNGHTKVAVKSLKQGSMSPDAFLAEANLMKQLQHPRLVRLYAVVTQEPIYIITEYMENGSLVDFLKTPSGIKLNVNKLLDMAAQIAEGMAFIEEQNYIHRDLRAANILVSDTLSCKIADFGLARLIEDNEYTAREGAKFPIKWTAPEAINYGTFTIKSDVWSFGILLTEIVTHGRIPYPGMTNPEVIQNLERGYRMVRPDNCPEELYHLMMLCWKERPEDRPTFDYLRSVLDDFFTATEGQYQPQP
Sequence of Tyrosine-protein kinase BTK (Q06187 whole entry): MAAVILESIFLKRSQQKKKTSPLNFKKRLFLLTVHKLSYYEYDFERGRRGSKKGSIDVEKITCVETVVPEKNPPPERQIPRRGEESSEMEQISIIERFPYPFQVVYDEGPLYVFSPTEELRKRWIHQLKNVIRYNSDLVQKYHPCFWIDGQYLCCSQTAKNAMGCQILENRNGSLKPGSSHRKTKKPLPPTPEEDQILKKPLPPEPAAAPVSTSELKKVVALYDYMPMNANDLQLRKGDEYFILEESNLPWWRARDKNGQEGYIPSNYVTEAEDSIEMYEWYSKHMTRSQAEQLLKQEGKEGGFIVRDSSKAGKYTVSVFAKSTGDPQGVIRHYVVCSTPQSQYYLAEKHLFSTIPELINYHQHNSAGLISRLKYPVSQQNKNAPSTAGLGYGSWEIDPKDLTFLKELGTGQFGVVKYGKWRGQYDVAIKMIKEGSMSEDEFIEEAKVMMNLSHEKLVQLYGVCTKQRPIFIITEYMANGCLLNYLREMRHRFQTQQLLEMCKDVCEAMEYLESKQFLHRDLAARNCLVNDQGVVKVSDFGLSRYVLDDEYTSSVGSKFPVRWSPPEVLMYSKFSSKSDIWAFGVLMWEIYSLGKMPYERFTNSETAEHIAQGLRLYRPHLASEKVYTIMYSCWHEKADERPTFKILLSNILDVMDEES
Sequence of Tyrosine-protein kinase Lck (P06239 whole entry): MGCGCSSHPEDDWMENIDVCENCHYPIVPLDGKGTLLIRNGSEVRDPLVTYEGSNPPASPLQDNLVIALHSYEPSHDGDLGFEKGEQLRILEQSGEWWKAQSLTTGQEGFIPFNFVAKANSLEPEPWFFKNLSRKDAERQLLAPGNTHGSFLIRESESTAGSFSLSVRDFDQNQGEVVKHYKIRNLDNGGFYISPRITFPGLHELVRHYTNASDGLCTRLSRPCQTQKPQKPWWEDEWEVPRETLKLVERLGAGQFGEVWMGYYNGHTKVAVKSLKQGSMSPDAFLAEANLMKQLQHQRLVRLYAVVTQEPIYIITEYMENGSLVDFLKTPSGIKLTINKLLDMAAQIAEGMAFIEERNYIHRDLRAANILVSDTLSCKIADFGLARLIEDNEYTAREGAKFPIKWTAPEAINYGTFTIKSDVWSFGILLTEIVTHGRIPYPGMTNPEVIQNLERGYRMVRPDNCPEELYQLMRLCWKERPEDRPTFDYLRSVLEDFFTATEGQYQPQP

SMILES | IC50 [1] | other results
COc1cccc(Nc2ccnc(Nc3cccc(C(N)=O)c3)n2)c1 | 2700 nM | 
Cc1ccc(C(=O)N(C)C)cc1Nc1ccnc(Nc2cccc(C(N)=O)c2)n1 | 9300 nM | 
Cc1ccc(Nc2ccnc(Nc3cccc(C(N)=O)c3)n2)c2cn[nH]c12 | 55 nM | 
Cc1ccc(CN)cc1Nc1ccnc(Nc2cccc(C(N)=O)c2)n1 | 3400 nM | 
Cc1cc(O)ccc1Nc1ccnc(Nc2cccc(C(N)=O)c2)n1 | 40 nM | 
Cn1cnc2cc(Nc3ccnc(Nc4cccc(C(N)=O)c4)n3)ccc21 | 1800 nM | 
Cc1ccc(F)cc1Nc1ccnc(Nc2cccc(C(N)=O)c2)n1 | 270 nM | 
Cn1ncc2ccc(Nc3ccnc(Nc4cccc(C(N)=O)c4)n3)cc21 | 8200 nM | 
Cc1ccc(O)cc1Nc1ccnc(Nc2cccc(C(N)=O)c2)n1 | 13 nM | IC50 [2]: 2 nM; IC50 [3]: 14 nM; IC50 [4]: 3 nM; IC50 [5]: 9 nM
Cc1ccc(O)cc1Nc1ccnc(Nc2cccc(S(N)(=O)=O)c2)n1 | 8.5 nM | IC50 [2]: 0.4 nM; Vd [6]: 0.3 L/kg; half-life [7]: 7.2 min; AUC(0-t) [8]: 635 ng·h/mL; IC50 [9]: 4 nM; clearance [10]: 65.5 mL/min/kg; bioavailability [11]: < 1%; IC50 [4]: 1 nM; AUC(0-t) [12]: 2 ng·h/mL
NC(=O)c1cccc(Nc2nccc(Nc3ccc(F)cc3F)n2)c1 | 1100 nM | 
Cc1ccc(NS(C)(=O)=O)cc1Nc1ccnc(Nc2cccc(C(N)=O)c2)n1 | 7700 nM | 
CC(=O)N(C)c1cccc(Nc2ccnc(Nc3cccc(C(N)=O)c3)n2)c1 | 1800 nM | 
COc1ccc(C)c(Nc2ccnc(Nc3cccc(S(N)(=O)=O)c3)n2)c1 | 54 nM | 
NC(=O)c1cccc(Nc2nccc(Nc3ccc4nn[nH]c4c3)n2)c1 | 4400 nM | 
Cn1cnc2ccc(Nc3ccnc(Nc4cccc(C(N)=O)c4)n3)cc21 | 16000 nM | 
CC(C)c1ccc(O)cc1Nc1ccnc(Nc2cccc(C(N)=O)c2)n1 | 880 nM | 
Cc1ccc2[nH]ncc2c1Nc1ccnc(Nc2cccc(C(N)=O)c2)n1 | 12 nM | IC50 [2]: 28 nM; IC50 [9]: 220 nM; IC50 [4]: 40 nM; IC50 [5]: 97 nM
NC(=O)c1cccc(Nc2nccc(Nc3cccc4ncccc34)n2)c1 | 560 nM | 
Cc1cc(O)cc(Nc2ccnc(Nc3cccc(C(N)=O)c3)n2)c1 | 73 nM | 
Cc1ccc(N)cc1Nc1ccnc(Nc2cccc(C(N)=O)c2)n1 | 97 nM | 

SMILES | IC50 [1] | other results
NC(=O)c1cccc(Nc2nccc(Nc3cccc4[nH]ncc34)n2)c1 [GW782612X] | 100 nM | 
COc1ccc(C)c(Nc2ccnc(Nc3cccc(C(N)=O)c3)n2)c1 | 86 nM | 
Cc1ccc2[nH]ncc2c1Nc1ccnc(Nc2cccc(S(N)(=O)=O)c2)n1 | 19 nM | IC50 [2]: 220 nM; AUC(0-t) [13]: 190 ng·h/mL; IC50 [9]: 620 nM; IC50 [4]: 430 nM; clearance [14]: 22.4 mL/min/kg; Vd [15]: 0.7 L/kg; half-life [16]: 31.8 min; AUC(0-t) [17]: 743 ng·h/mL; bioavailability [18]: 25%; IC50 [5]: 69 nM
NC(=O)c1cccc(Nc2nccc(Nc3ccc4[nH]ncc4c3)n2)c1 | 3000 nM | 
NC(=O)c1cccc(Nc2nccc(Nc3cc(O)ccc3Br)n2)c1 | 41 nM | 
Cn1ncc2c(Nc3ccnc(Nc4cccc(C(N)=O)c4)n3)cccc21 | 1600 nM | 
Cc1cccc(O)c1Nc1ccnc(Nc2cccc(C(N)=O)c2)n1 | 100 nM | 
Cc1cc(Nc2ccnc(Nc3cccc(C(N)=O)c3)n2)c2cn[nH]c2c1 | 520 nM | 
NS(=O)(=O)c1cccc(Nc2nccc(Nc3cccc4[nH]ncc34)n2)c1 | 33 nM | 
NC(=O)c1cccc(Nc2nccc(Nc3cccc4cn[nH]c34)n2)c1 | 1400 nM | 
NC(=O)c1cccc(Nc2nccc(Nc3ccc4ncsc4c3)n2)c1 | 3000 nM | 
Cc1ccc(Cl)cc1Nc1ccnc(Nc2cccc(C(N)=O)c2)n1 | 380 nM | 
NC(=O)c1cccc(Nc2nccc(Nc3cccc(F)c3)n2)c1 | 3300 nM | 
NC(=O)c1cccc(Nc2nccc(Nc3cccc(O)c3)n2)c1 | 130 nM | 
Cc1ccccc1Nc1ccnc(Nc2cccc(C(N)=O)c2)n1 | 89 nM | 
Cc1ccc(C(N)=O)cc1Nc1ccnc(Nc2cccc(C(N)=O)c2)n1 | 1300 nM | 
NC(=O)c1cccc(Nc2nccc(Nc3cccc4nn[nH]c34)n2)c1 | 490 nM | 
NS(=O)(=O)c1cccc(Nc2nccc(Nc3ccc(F)cc3F)n2)c1 | 350 nM | 
Cc1ccc2c(cnn2C)c1Nc1ccnc(Nc2cccc(C(N)=O)c2)n1 | 2800 nM | 
Cc1ccc(Nc2ccnc(Nc3cccc(C(N)=O)c3)n2)cc1O | 190 nM | 
Cc1nc2c(Nc3ccnc(Nc4cccc(C(N)=O)c4)n3)cccc2[nH]1 | 5600 nM | 
